HKDC1 inh = HKDC1 hexokinase inhibitors, primary screen, biochemical, fluorescence, uHTS. Q2TB90. recombinant HKDC1, G6PDH/diaphorase resazurin coupled fluorescence. inhibition, % at 20 µM. 0.16% of 340,000 active. AID 493160, 2011;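 active means inhibition above about 35% when tested at 20 µM, limit read from the data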;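 further: plate controls were DMSO wells with enzyme for no effect and DMSO wells lacking enzyme for full effect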
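Test system: HK5 enzyme. Quantity: 5 µg/mL HK5 final. Reagent: glucose and ATP substrates. Schedule: 90 min reaction incubation at room temperature, dark. Technique: resazurin-to-resorufin fluorescence via G6PDH and diaphorase coupling, 525/613 nm. Control set: DMSO wells with and without enzyme mix.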
ATG4B inhibitor = ATG4B protease inhibitors, primary screen, biochemical, fluorescence, uHTS; ATG4B cleavage of LC3-PLA2, NBD-HPC fluorescence, 1 h; inhibition, % at 8.33 µM; 0.51% of 340,000 active; in the data active means inhibition above about 40%
Target sequence (Q9Y4P1 whole entry, looked up): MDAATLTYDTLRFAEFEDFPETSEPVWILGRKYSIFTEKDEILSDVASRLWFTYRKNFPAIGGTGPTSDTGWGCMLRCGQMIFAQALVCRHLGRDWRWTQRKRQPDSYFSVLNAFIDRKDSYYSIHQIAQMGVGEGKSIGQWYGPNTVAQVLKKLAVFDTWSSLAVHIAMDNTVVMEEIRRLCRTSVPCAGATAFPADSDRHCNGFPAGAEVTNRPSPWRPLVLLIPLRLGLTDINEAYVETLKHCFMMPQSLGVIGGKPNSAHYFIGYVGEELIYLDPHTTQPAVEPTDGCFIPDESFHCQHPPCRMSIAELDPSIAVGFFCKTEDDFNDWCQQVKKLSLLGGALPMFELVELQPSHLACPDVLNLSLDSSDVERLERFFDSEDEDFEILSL
PfGluPho inh = PfG6PD enzyme inhibitors, primary screen, biochemical, fluorescence intensity, uHTS; glucose-6-phosphate dehydrogenase-6-phosphogluconolactonase (Plasmodium falciparum 3D7); PfGluPho enzyme, NADPH resazurin-diaphorase fluorescence; inhibition, % at 20 µM; 0.78% of 350,000 active; AID 504690, 2011;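 active means inhibition reaching at least a set limit at 20 µM in the primary screen, cut at about 59% in these data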;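 further: 0% = DMSO wells with substrate and 100% = DMSO wells lacking glucose-6-phosphate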
T cell HTS = modulators of CD8 T cell-vesicle binding, primary screen, mouse 2C CD8+ T cells, flow cytometry; 0.068% of 330,000 active; AID 2052, 2009; response (vesicle binding), % at 7 µM; 2C CD8+ T cell-vesicle binding; stronger effect = lower value;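 active means response, share of CD8 T cells binding vesicles, and their 90th percentile fluorescence all below set limits, cut at about 80% in these data, passing the limit was not always enough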;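 further: values below 100% mean blocked vesicle binding to the CD8+ T cells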
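Assay system – 2C mouse CD8+ T cells · Also added – QL9-loaded Drosophila micro-vesicles · Timing – Cell–vesicle co-incubation 1.5 h at 37 °C, staining 20 min on ice · Signal – flow cytometry of vesicle-bound cells · Measure – percent CD8+ FL2 mean versus row control · Controls – Peptide-free naked vesicles (low) and QL9 vesicles with 0.7% DMSO vehicle (high)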
PKA-R2B activ = activators of PKA-R2B holoenzyme, primary screen, biochemical, fluorescence polarization, Cy5-IP20, human; cAMP-dependent protein kinase catalytic subunit beta (Homo sapiens) + cAMP-dependent …; PKA-R2B holoenzyme dissociation; R2B truncated from residue 108, S112A mutant; 0% DMSO only, 100% 113 µM cGMP; activation, % at 11.4 µM; 0.079% of 340,000 active;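 active means activation above a cutoff set at the mean over all compounds plus 3 SD, cut at about 18% in these data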;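 further: higher means more holoenzyme dissociation and a rise in polarization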
PKA-R1A activ = activators of PKA-R1A holoenzyme, primary screen, biochemical, fluorescence polarization, Cy5-IP20, bovine R1A, mouse PKAc. PKA-R1A dissociation; scaled: DMSO 0%, 113 µM cGMP 100%. cAMP-dependent protein kinase type I-alpha regulatory subunit (Bos taurus) + …. 0.083% of 340,000 active. AID 504707, 2011. activation, % at 11.4 µM;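 active means percent activation above the mean of all tested compounds plus 3 SD, cut at about 19% in these data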;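 further: higher means more PKAc released from R1A so a rise in polarization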
PfG6PD confirm = PfG6PD inhibitors, hit retest, confirmation, biochemical, fluorescence intensity, single concentration; shares compounds with PfGluPho inh; recombinant PfGluPho, NADPH-diaphorase-resazurin fluorescence; inhibition, % at 20 µM; 34% of 2,400 active;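 active means inhibition of at least 50% at 20 µM in any single replicate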;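 further: 0% = DMSO with substrate and 100% = DMSO lacking glucose-6-phosphate substrate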
Diaph ctr 10uM = diaphorase inhibitors and chemical oxidizers, confirmation, counter-screen for P. falciparum G6PD inhibitor project, biochemical, fluorescence intensity, 10 µM NADPH. shares compounds with PfGluPho inh. diaphorase-coupled resazurin reduction, NADPH 10 uM. inhibition, % at 20 µM. 39% of 820 active;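 active means average inhibition reaching 50% or more with the compound at 20 µM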;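 further: resorufin red fluorescence formed as diaphorase reduces resazurin using NADPH; 0% = DMSO with enzyme and 100% = DMSO without enzyme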
Diaph ctr 30uM = diaphorase inhibitors and chemical oxidizers, confirmation, counter-screen for P. falciparum G6PD inhibitor project, biochemical, fluorescence intensity, 30 µM NADPH | shares compounds with PfGluPho inh | Diaphorase/resazurin coupled assay, resorufin fluorescence | inhibition, % at 20 µM | 29% of 820 active | AID 504863, 2011;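 active means inhibition averaging 50% or more, tested at 20 µM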;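 further: 0% = DMSO with enzyme and 100% = DMSO wells lacking diaphorase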
Active calls of the source: *; x = no result given. In the library only some 1.6% were active in any assay of this set; here they are far more common.

SMILES	HKDC1 inh	ATG4B inhibitor	PfGluPho inh	T cell HTS	PKA-R2B activ	PKA-R1A activ	PfG6PD confirm	others
CCOC(=O)C1=C(C)Nc2ccc(C)cc2S1	0	-5	33	348	-13	-3	x
O=C(Nc1ccc(Cl)cc1)c1ccc(-n2cccn2)c([N+](=O)[O-])c1	-2	0	70*	194	-3	7	15
O=C(Nc1ccccc1)c1ccc2nc(-c3ccco3)c(-c3ccco3)nc2c1	30	17	61*	345	3	-4	-9
COc1ccc(N=C2SCC(=O)N2CCc2ccc(OC)c(OC)c2)cc1	-3	0	2	163	0	1	x
O=c1[nH]c2ccc(NCc3ccccc3OCc3ccc(Cl)cc3)cc2[nH]1	18	14	73*	145	3	-8	47*	Diaph ctr 10uM=-9;Diaph ctr 30uM=0
Cc1csc(N2C(=O)C3C4CCC(O4)C3C2=O)n1 (stereo not drawn)	-4	0	2	x	-9	6	x
Cc1ncc(CO)c(CNc2ccc(-c3nc4ccccc4[nH]3)cc2)c1O	-4	0	-2	145	-4	-2	x
Cc1ccc(CNC(=O)C2CCC(=O)N(CCCN3CCOCC3)C2)cc1 (stereo not drawn)	1	-1	-11	280	-2	-4	x
CCOc1cc(C(N)=O)cc(OCC)c1OCC	0	-13	0	273	1	-5	x
COc1ccc(F)cc1S(=O)(=O)Nc1ccc(C)cc1	-6	-5	63*	135	-2	-7	37
CC12CCC3c4ccc(O)c([N+](=O)[O-])c4CCC3C1CCC2=O (stereo not drawn)	x	x	-5	x	-1	0	x
CC1CCCC2(C1)NC(=S)c1c(sc3c1CCCC3)N2 (stereo not drawn)	-3	1	64*	387	6	5	11
COc1ccccc1-c1nnc(-c2ccc(C)cc2)o1	-1	-11	11	194	-10	-4	x
O=C(NNC(=O)c1ccc(Br)o1)c1csc(N2CCOCC2)n1	0	0	-7	338	0	6	x
Cc1ccc(-c2cc(C(=O)NN3CCOCC3)c3cc(Br)ccc3n2)o1	-2	-6	26	155	-12	-9	x
COc1ccc(-c2nc3ccccc3[nH]2)cc1	-10	-12	61*	687	-3	1	15
Cc1ccc(S(=O)(=O)N2CCN(C(C)C(=O)Nc3ccccc3-c3ccccc3)CC2)cc1 (stereo not drawn)	-6	3	1	269	-5	4	x
Cc1ccc(-n2sc3cc(F)ccc3c2=O)c(C)c1	x	x	124*	x	-4	-1	104*	Diaph ctr 10uM=5;Diaph ctr 30uM=8
COc1cc2c(cc1OC)C(=O)C(Br)CC2 (stereo not drawn)	x	x	112*	x	-8	7	106*	Diaph ctr 10uM=101*;Diaph ctr 30uM=98*
O=C1N=C(c2ccccc2)S/C1=C\c1cccs1	4	4	63*	278	-3	6	30
N#Cc1cc(Cl)c(N2CCOCC2)cc1C#N	-4	-7	4	262	-5	3	x
